In the library only some 4.2% were active in any assay of this set; here they are far more common.
GalR3 antag: GalR3 antagonists in HEK293 cells, primary screen, cell-based, fluorescence readout; Galanin receptor type 3 (Homo sapiens), O60755; HEK293 GalR3-CNG cAMP membrane potential fluorescence; galR3 body fused to GalR1 C-terminus; inhibition, % at 3 µM; 0.44% of 360,000 active; AID 651719, 2012;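 active = inhibition above the screen-wide average plus 3 SD, cut at about 13% in these data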;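 also: forskolin and galanin both at EC90 stimulate the cells; cAMP rise reported by CNG channel membrane potential dye signal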
OX1R antag-1: OX1R (HCRTR1) antagonists, primary screen, fluorescence, CHO/OX1R cells, Fluo-8 calcium, orexin A | Fluo-8 calcium fluorescence | inhibition, % at 5 µM | AID 434989, 2010 | 0.43% of 330,000 active | Orexin/Hypocretin receptor type 1 (Homo sapiens), O43613;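 active = inhibition above its plate's threshold, mean inhibition of all tested compounds on the plate plus 3 SD, cut at about 37% in these data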
Target sequence (O43613 whole entry, looked up): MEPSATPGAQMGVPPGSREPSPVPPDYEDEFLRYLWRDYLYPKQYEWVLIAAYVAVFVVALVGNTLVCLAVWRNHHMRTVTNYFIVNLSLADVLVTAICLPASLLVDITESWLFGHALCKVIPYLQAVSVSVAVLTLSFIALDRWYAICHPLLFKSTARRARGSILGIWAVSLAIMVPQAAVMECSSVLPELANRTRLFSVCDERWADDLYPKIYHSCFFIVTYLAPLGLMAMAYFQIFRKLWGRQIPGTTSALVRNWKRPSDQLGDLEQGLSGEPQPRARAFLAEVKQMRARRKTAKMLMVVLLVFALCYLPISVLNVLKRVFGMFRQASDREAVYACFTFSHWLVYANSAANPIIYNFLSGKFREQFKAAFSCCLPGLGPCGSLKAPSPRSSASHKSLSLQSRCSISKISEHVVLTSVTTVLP
CHO parental Ca: ATP-evoked calcium signal inhibitors, parental CHO, primary screen, counter-screen for OX1R antagonist project, cell-based, fluorescence, Fluo-8 calcium dye. parental CHO-K1, ATP-induced calcium, Fluo-8 fluorescence. inhibition, % at 5.6 µM. 0.63% of 330,000 active. AID 463079, 2010;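 active = inhibition above that plate's mean sample inhibition plus 3 SD, cut at about 26% in these data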
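Measured by: calcium-sensitive Fluo-8 fluorescence / Test system: CHO parental line / Controls: ATP-challenged DMSO wells low, unchallenged DMSO wells high / Measure: % inhibition / Compound: single nominal dose of 5.6 µM per compound / Replicates: single well per compound, no replicates / Reagent: ATP as calcium-mobilizing challenge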
TAAR1 antag: human TAAR1 antagonists, primary screen, Fluo-8 calcium fluorescence, CHO RD-HGA16 cells. Trace amine-associated receptor 1 (Homo sapiens), Q96RJ0. antagonist. inhibition, % at 3 µM. 1.5% of 360,000 active. AID 624466, 2012;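 active = inhibition above a per-plate cutoff, the mean inhibition of test compounds on that plate plus 3 SD, cut at about 49% in these data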
Target sequence (Q96RJ0 whole entry, looked up): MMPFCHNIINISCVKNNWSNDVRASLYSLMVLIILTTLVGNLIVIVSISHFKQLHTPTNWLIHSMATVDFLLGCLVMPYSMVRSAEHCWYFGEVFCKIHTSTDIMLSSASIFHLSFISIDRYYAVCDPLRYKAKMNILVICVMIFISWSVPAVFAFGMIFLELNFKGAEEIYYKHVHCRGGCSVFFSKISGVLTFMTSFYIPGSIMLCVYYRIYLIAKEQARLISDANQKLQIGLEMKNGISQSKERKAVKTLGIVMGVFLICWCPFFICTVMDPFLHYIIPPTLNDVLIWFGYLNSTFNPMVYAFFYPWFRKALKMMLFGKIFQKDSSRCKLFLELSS
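Test system: RD-HGA16 CHO cells with stable hTAAR1 and Gα16 / Probe or stimulus: EC80 β-phenethylamine stimulus / Times: seeding 17-24 h prior, 75-min 37 °C, 30-min RT dye loading / Detection: Fluo-8 calcium-sensitive fluorescence / Read-out basis: % inhibition scaled between DMSO and EC80 PEA controls / Repeats: singlicate, one well per test compound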
TAAR1 ag: human TAAR1 agonists, primary screen, Fluo-8 calcium fluorescence, CHO RD-HGA16 cells. Trace amine-associated receptor 1 (Homo sapiens), Q96RJ0. vehicle wells 0%, saturating PEA agonist 100%. activation, % at 3 µM. 0.99% of 360,000 active. AID 624467, 2012;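 active = activation above the mean activation of all test compounds in the run plus 3 SD, cut at about 38% in these data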
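Benchmarks: low control DMSO, high control PEA (EC100); System: CHO RD-HGA16 cells carrying human TAAR1 plus Gα16; Detection: Fluo-8 fluorescence, 5 s baseline then 140 s kinetic read; Schedule: 17-24 h plating, Fluo-8 75 min 37 °C, 30 min RT; Read-out basis: % activation from peak over basal fluorescence ratio, DMSO-to-PEA scaled.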
OX1R antag-2: antagonists of human orexin 1 receptor (OX1R). Orexin/Hypocretin receptor type 1 (Homo sapiens), O43613. OX1R-expressing cells, FRET antagonist read-out. inhibition, % at 6.6 µM. 1.8% of 330,000 active. AID 485270, 2010; in the data active = inhibition mostly above about 38%, no sharp cut-off; inactive = mostly below about 40%
nonsel antag count: nonselective antagonists in TAAR1 counter-screen cells, counter-screen for hTAAR1 antagonist project, cell-based, fluorescence, calcium. counterscreen cell line, antagonist mode. inhibition, % at 3 µM. shares compounds with TAAR1 antag. 77% of 2,400 active. AID 651780, 2012; in the data active = inhibition above about 22%;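 also: CHO-Ga16 host cells stimulated with ATP at an EC80 level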
TAAR1 antag conf: human TAAR1 antagonists, retest of hits, confirmation, cell-based, fluorescence; shares compounds with TAAR1 antag; 40% of 2,400 active; inhibition, % at 3 µM; TAAR1-expressing cells, fluorescence antagonist read-out; in the data active = inhibition above about 49%;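 also: CHO-Ga16 host cells challenged with agonist PEA near its EC80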
Ga16 nonsel ag: calcium activation in Ga16-expressing cells, counter-screen for TAAR1 antagonist project, cell-based, fluorescence. shares compounds with TAAR1 antag. activation, % at 3 µM. AID 651953, 2012. 18% of 2,400 active. agonist counterscreen; in the data active = activation above about 12%
TAAR1 ag counter: TAAR1 activation by candidate antagonists – cell-based, fluorescence, counter-screen for TAAR1 antagonist project. shares compounds with TAAR1 antag. hTAAR1 cell line, agonist mode. activation, % at 3 µM. 2% of 2,400 active; in the data active = activation above about 37%;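 also: CHO cells stably expressing TAAR1 with calcium dye readout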
Each line names hits and unclear results; the compound was inactive in the other large screens (follow-up assays come after a bar, where shown).

COC(=O)c1cc(NC(=O)c2cc(C(C)(C)C)nn2Cc2ccc(F)cc2)ccc1N1CCOCC1	TAAR1 antag 63 | nonsel antag count 31 | TAAR1 antag conf inactive | Ga16 nonsel ag inactive | TAAR1 ag counter inactive
O=C(NCc1cccs1)C1CCC(CNS(=O)(=O)c2ccc(Br)s2)CC1 (stereo not drawn)	TAAR1 antag 57 | nonsel antag count inactive | TAAR1 antag conf 53 | Ga16 nonsel ag inactive | TAAR1 ag counter 39
CCCn1c(NC(=O)c2ccc(Cl)c(S(=O)(=O)N3CCCC3)c2)nc2ccccc21	TAAR1 antag 57.0 | nonsel antag count 38.0 | TAAR1 antag conf inactive | Ga16 nonsel ag inactive | TAAR1 ag counter inactive
Cc1csc(SCC(=O)NCc2ccccc2Cl)n1	none
N#CC1=C(N)Nc2ncnn2C1c1ccccc1 (stereo not drawn)	none (no result: GalR3 antag, TAAR1 antag, TAAR1 ag)
Nc1nnn(CC(=O)N/N=C/c2cccc3ccccc23)n1	none
O=C(NC1CCCCC1)c1ccc(Br)o1	none
COc1ccc(CCn2c(C)cc(C(=O)CSc3nnnn3-c3ccccc3)c2C)cc1OC	TAAR1 antag 50 | nonsel antag count inactive | TAAR1 antag conf inactive | Ga16 nonsel ag 12 | TAAR1 ag counter inactive
Cc1nc(-c2ccccc2)sc1C1(C)CC(c2ccc(C#N)cc2)=NO1 (stereo not drawn)	none
COc1ccc(-c2cc(C(=O)N(C)CC(=O)Nc3ccccc3Br)c3ccccc3n2)cc1OC	TAAR1 antag 65.3 | nonsel antag count 28.9 | TAAR1 antag conf 50.9 | Ga16 nonsel ag inactive | TAAR1 ag counter inactive
C=CC[C@@H](CC(=O)OC(C)(C)C)C(=O)OC[C@H]1CCCN1C(=O)[C@@H](CC=C)CC(=O)N[C@H](CO)Cc1ccccc1	TAAR1 antag 60.9 | nonsel antag count 35.6 | TAAR1 antag conf inactive | Ga16 nonsel ag inactive | TAAR1 ag counter inactive
COC(=O)C1CCN(C(=O)c2ccc(Cl)c(S(=O)(=O)NCc3ccco3)c2)CC1	none
CCN=C(NCC)SC1CC(=O)N(c2ccc(F)cc2)C1=O (stereo not drawn)	TAAR1 antag 89.7 | nonsel antag count 28.1 | TAAR1 antag conf 56.9 | Ga16 nonsel ag inactive | TAAR1 ag counter inactive
CCOC(=O)c1ccc([N+](=O)[O-])c(CS(=O)(=O)c2ccc(Cl)cc2)c1	none
COc1ccc2oc(C(=O)OCC(=O)N(C)Cc3ccccc3)c(C)c2c1	none
Cc1csc2nc(CSc3nc4ccccc4o3)c(Br)n12	TAAR1 antag 60.7 | nonsel antag count inactive | TAAR1 antag conf inactive | Ga16 nonsel ag inactive | TAAR1 ag counter inactive
Nc1ccc2oc(-c3ccccc3Cl)nc2c1	none
O=C(NC1(Cc2ccccc2)CCN(CCCc2ccccc2)C1=O)c1ccccc1 (stereo not drawn)	TAAR1 antag 66.4 | nonsel antag count 26.4 | TAAR1 antag conf inactive | Ga16 nonsel ag inactive | TAAR1 ag counter inactive
C[n+]1ccccc1/C=C/c1ccc(C#N)cc1	none
CC(C)CC(O)(c1ccccc1)C(CN1CCOCC1)c1ccccc1 (stereo not drawn)	none
CC(=O)c1c(C)[nH]c(C(=O)Nc2nc(-c3ccc(-c4ccccc4)cc3)cs2)c1C	TAAR1 antag 93 | nonsel antag count 71 | TAAR1 antag conf 97 | Ga16 nonsel ag 27 | TAAR1 ag counter 37
CC(C)(C)NC(=O)NC(=O)COC(=O)Cc1coc2ccc3ccccc3c12	TAAR1 antag 52 | nonsel antag count 24 | TAAR1 antag conf inactive | Ga16 nonsel ag inactive | TAAR1 ag counter inactive
C=CC[C@@H](CC(=O)N[C@H](CO)Cc1ccccc1)C(=O)NC[C@H](OC(=O)[C@@H](CC=C)Cc1ccc(F)cc1)c1ccccc1	TAAR1 antag 68.9 | nonsel antag count 30.4 | TAAR1 antag conf 55.9 | Ga16 nonsel ag inactive | TAAR1 ag counter inactive
O=[N+]([O-])c1ccc(-c2c(-c3ccccc3)ncc3ccc(F)cc23)cc1	TAAR1 antag 73.6 | nonsel antag count inactive | TAAR1 antag conf 66.2 | Ga16 nonsel ag inactive | TAAR1 ag counter inactive
Cc1nc(-c2cccc(NC(=O)c3ccc(-n4cccn4)cc3)c2)cs1	TAAR1 antag 62.9, OX1R antag-2 51.6 | nonsel antag count 21.7 | TAAR1 antag conf inactive | Ga16 nonsel ag inactive | TAAR1 ag counter inactive
O=C(N/N=C/c1ccc2cccc(OCc3ccccc3)c2n1)c1ccc(Br)cc1	TAAR1 antag 62 | nonsel antag count inactive | TAAR1 antag conf inactive | Ga16 nonsel ag inactive | TAAR1 ag counter inactive
COc1ccc(S(=O)(=O)NCc2cccnc2)cc1OC	none
COC(=O)C1=C(C)N(Cc2ccc(C(F)(F)F)cc2)C(=NCc2ccccc2)NC1c1cccc(Cl)c1 (stereo not drawn)	TAAR1 antag 60 (no result: OX1R antag-1, CHO parental Ca, OX1R antag-2) | nonsel antag count 39 | TAAR1 antag conf inactive | Ga16 nonsel ag 13 | TAAR1 ag counter inactive
COc1ccc(C(=O)N/N=C/c2ccc3cccc(OCc4ccccc4)c3n2)cc1	TAAR1 antag 60, OX1R antag-2 76 | nonsel antag count 27 | TAAR1 antag conf 53 | Ga16 nonsel ag inactive | TAAR1 ag counter inactive
COc1cccc(N/C(SCc2ccccc2F)=C(/C#N)C(=O)NCc2cccs2)c1	none
CC(C)CCNc1nc(N)c([N+](=O)[O-])c(NCCO)n1	none

Compound activity from PubChem.
